Data set [1] deals with Mus musculus. Briefly: Anticonvulsant activity in mouse assessed as protection against metrazole-induced seizures at 100 mg/kg, ip after 4 hrs by subcutaneous pentylenetetrazole seizure threshold test. In kind it is functional, organism-based. On the set-up: dose 100 mg/kg. Summed up: (§1)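 Screen in mice given 30, 100 or 300 mg/kg ip in 0.9% NaCl or 30% PEG 400 (0.01 ml/g), four animals per dose. Subcutaneous metrazole challenge was given to one mouse per dose at 30 min and to another at 4 h. Activity was scored as the lowest active dose.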

The test system of data set [2] is Mus musculus. Briefly: Anticonvulsant activity in mouse assessed as protection against maximal electroshock-induced hindlimb tonic extensor component of seizure at 300 mg/kg, ip after 4 hrs by MES test. In kind it is functional, organism-based. Also noted: dose 300 mg/kg. In short, it runs like this: (§2)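 Mice were dosed ip at 30, 100 or 300 mg/kg in 0.9% NaCl or 30% PEG 400 (0.01 ml/g), with four animals per dose. One mouse per dose got MES at 30 min and another at 4 h. Stimulus: 60-Hz AC, 50 mA, 0.2 s, corneal electrodes. Protection was abolition of hindlimb tonic extension; the lowest active dose was scored.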
In general terms: In the maximal electroshock model the usual endpoint is tonic extension of the hind limbs.

Data set [3] has as its system Mus musculus. As to the kind of experiment: Anticonvulsant activity in mouse assessed as protection against maximal electroshock-induced hindlimb tonic extensor component of seizure at 300 mg/kg, ip after 30 mins by MES test. In kind it is functional, organism-based. On the set-up: dose 300 mg/kg. In short, it runs like this:
as §2

Data set [4] concerns Mus musculus. As to the kind of experiment: Anticonvulsant activity in mouse assessed as protection against metrazole-induced seizures at 300 mg/kg, ip after 30 mins by subcutaneous pentylenetetrazole seizure threshold test. In kind it is functional, organism-based. On the set-up: dose 300 mg/kg. In short, it runs like this: as §1
For data set [5], the system named is Mus musculus. Briefly: Neurotoxicity in ip dosed mouse assessed as CNS depression. In kind it is toxicity, organism-based, Central nervous system. As to conditions: in vivo.
The subject of data set [6] is Mus musculus. Briefly: Anticonvulsant activity in mouse assessed as protection against metrazole-induced seizures at 30 mg/kg, ip after 4 hrs by subcutaneous pentylenetetrazole seizure threshold test. In kind it is functional, organism-based. On the set-up: dose 30 mg/kg. In short, it runs like this: as §1
Data set [7] in a line: Neurotoxicity in ip dosed mouse by rotarod test. In kind it is toxicity, organism-based. As to conditions: in vivo.
Data set [8] deals with Mus musculus. Briefly: Anticonvulsant activity in mouse assessed as protection against maximal electroshock-induced hindlimb tonic extensor component of seizure at 100 mg/kg, ip after 30 mins by MES test. In kind it is functional, organism-based. Also noted: dose 100 mg/kg. In short, it runs like this:
as §2

Data set [9] has as its system Mus musculus. Briefly: Anticonvulsant activity in mouse assessed as protection against metrazole-induced seizures at 30 mg/kg, ip after 30 mins by subcutaneous pentylenetetrazole seizure threshold test. In kind it is functional, organism-based. Also noted: dose 30 mg/kg. Summed up: as §1
For data set [10], the system named is Mus musculus. Briefly: Anticonvulsant activity in ip dosed mouse assessed as protection against metrazole-induced seizures by subcutaneous pentylenetetrazole seizure threshold test. In kind it is functional. Summed up:
(§3)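 Against subcutaneous metrazole in ip-dosed mice (0.9% NaCl or 30% PEG 400 vehicle), ED50 was taken at 30 min or at the time of peak effect (0.5 h or 2 h, as the line states). ED50 and confidence limits were derived by Litchfield–Wilcoxon.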

The subject of data set [11] is Mus musculus. As to the kind of experiment: Anticonvulsant activity in mouse assessed as protection against metrazole-induced seizures at 300 mg/kg, ip after 4 hrs by subcutaneous pentylenetetrazole seizure threshold test. Also noted: dose 300 mg/kg. In kind it is functional, organism-based. Summed up: as §1
Data set [12] concerns Mus musculus. Briefly: Anticonvulsant activity in ip dosed mouse assessed as protection against maximal electroshock-induced hindlimb tonic extensor component of seizure by MES test. In kind it is functional. Summed up:
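Mice dosed ip at 30, 100 and 300 mg/kg, compound in 0.9% NaCl or 30% PEG 400 (0.01 ml/g); four animals per dose, one tested at 30 min and one at 4 h. Seizure induced by 60-Hz corneal current, 50 mA, 0.2 s; protection = abolition of hindlimb tonic extension. ED50 with confidence limits by Litchfield–Wilcoxon.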

Data set [13] has as its system Mus musculus. Briefly: Anticonvulsant activity in mouse assessed as protection against maximal electroshock-induced hindlimb tonic extensor component of seizure at 100 mg/kg, ip after 4 hrs by MES test. In kind it is functional, organism-based. On the set-up: dose 100 mg/kg. In short, it runs like this:
as §2

Data set [14] deals with Mus musculus. As to the kind of experiment: Anticonvulsant activity in ip dosed mouse assessed as protection against metrazole-induced seizures after 0.5 hrs by subcutaneous pentylenetetrazole seizure threshold test. In kind it is functional. In short, it runs like this:
as §3

Data set [15] relates to Mus musculus. Briefly: Anticonvulsant activity against metrazole-induced seizures in ip dosed mouse assessed as duration of action by subcutaneous pentylenetetrazole seizure threshold test. In kind it is functional. Summed up: as §1
Data set [16] has as its system Mus musculus. As to the kind of experiment: Anticonvulsant activity in ip dosed mouse assessed as protection against metrazole-induced seizures after 2 hrs by subcutaneous pentylenetetrazole seizure threshold test. In kind it is functional. In short, it runs like this:
as §3

Data set [17] relates to Mus musculus. Briefly: Anticonvulsant activity in ip dosed mouse assessed as protection against maximal electroshock-induced hindlimb tonic extensor component of seizure after 2 hrs by MES test. In kind it is functional. In short, it runs like this: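 MES ED50 in ip-dosed mice (0.9% NaCl or 30% PEG 400 vehicle) was read at the time of peak effect (2 h). Stimulus: 60-Hz AC, 50 mA, 0.2 s via corneal electrodes, with abolition of hindlimb tonic extension as the end point. ED50 and confidence limits were derived by Litchfield–Wilcoxon.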

The subject of data set [18] is Mus musculus. Briefly: Anticonvulsant activity against maximal electroshock-induced hindlimb tonic extensor component of seizure in ip dosed mouse assessed as duration of action by MES test. In kind it is functional. Summed up:
as §2

Data set [19] deals with Mus musculus. As to the kind of experiment: Anticonvulsant activity in mouse assessed as protection against maximal electroshock-induced hindlimb tonic extensor component of seizure at 30 mg/kg, ip after 4 hrs by MES test. In kind it is functional, organism-based. On the set-up: dose 30 mg/kg. Summed up:
as §2

Activity calls are given as the source filed them. Bounds are passed on as bounds.

Regarding `CN1C(=O)CC(CCCN2C(=O)C=CC2=O)(c2ccccc2)C1=O` (stereo not given), the outcome with Mus musculus [1] was Active. For the same molecule, the result with Mus musculus [2], in the data set with Mus musculus [3] and with Mus musculus [4] was inactive. Also, the Activity result in the data set with Mus musculus [5] was “Toxic”.

On to `CN1C(=O)CC(c2ccccc2)C1=O` (stereo not given) [PHENSUXIMIDE], for which the outcome in the data set on Mus musculus [6], in the data set on Mus musculus [8], with Mus musculus [2] and in the data set on Mus musculus [9] was Active. The same molecule came in with a TD50 in [7] of 232 mg/kg. For the same molecule, the median effective dose (ED50) in the data set with Mus musculus [10] amounted to 50 mg/kg.

Turning to `CN1C(=O)CC(C(=O)CBr)(c2ccccc2)C1=O` (stereo not given), the result with Mus musculus [2], with Mus musculus [11] and in the data set on Mus musculus [3] was inactive. Moreover, in the data set with Mus musculus [9], the outcome was Active.

For `CN1C(=O)CC(C(=O)c2ccc(N3C(=O)C=CC3=O)cc2)(c2ccccc2)C1=O` (stereo not given), the result with Mus musculus [2], in the data set on Mus musculus [11], with Mus musculus [3] and in the data set with Mus musculus [4] was inactive.

For `CN1C(=O)CC(C)(c2ccccc2)C1=O` (stereo not given) [METHSUXIMIDE], the ED50 in the data set on Mus musculus [12] came out at 76 mg/kg; in the data set with Mus musculus [10], 35 mg/kg. This molecule also gave a TD50 in data set [7] of 188 mg/kg. Further, the outcome with Mus musculus [2], with Mus musculus [9] and with Mus musculus [3] was Active. Besides, the outcome in the data set with Mus musculus [11] was inactive.

As for `CN1C(=O)CC(c2ccc(NC(=O)CI)cc2)C1=O` (stereo not given), the outcome with Mus musculus [11] and in the data set with Mus musculus [3] was inactive. In addition, the result in the data set with Mus musculus [13] and in the data set with Mus musculus [9] was Active. Besides, the Activity entry in the data set with Mus musculus [5] is on record as “Toxic”.

On to `CN1C(=O)CC(c2ccc(NC(=O)CBr)cc2)C1=O` (stereo not given), for which the outcome in the data set on Mus musculus [6] and in the data set with Mus musculus [9] was Active. Further, the ED50 in the data set with Mus musculus [14] stood at 35 mg/kg. The molecule also came in with a TD50 in data set [7] of 54 mg/kg. Besides, the result in the data set with Mus musculus [2] and in the data set on Mus musculus [3] was inactive. The Time in the data set with Mus musculus [15] was determined as 3.5 h. In addition, the Activity entry with Mus musculus [5] is given as “Toxic”.

For the molecule `CN1C(=O)CC(CCCNC(=O)/C=C\C(=O)O)(c2ccccc2)C1=O` (stereo not given), the outcome with Mus musculus [2], in the data set on Mus musculus [11], in the data set on Mus musculus [3] and in the data set on Mus musculus [4] was inactive.

On to `CN1C(=O)CC(CCNC(=O)/C=C\C(=O)O)(c2ccccc2)C1=O` (stereo not given), for which the outcome in the data set on Mus musculus [2], in the data set on Mus musculus [11], in the data set with Mus musculus [3] and with Mus musculus [4] was inactive.

`CN1C(=O)CC(C(=O)c2ccc(NC(=O)/C=C\C(=O)O)cc2)(c2ccccc2)C1=O` (stereo not given): the outcome in the data set with Mus musculus [2], in the data set on Mus musculus [11], with Mus musculus [3] and in the data set on Mus musculus [4] was inactive.

Take `CN1C(=O)CC(C(=O)CCl)(c2ccccc2)C1=O` (stereo not given): the ED50 was 100 mg/kg in the data set on Mus musculus [16] and 225 mg/kg in the data set on Mus musculus [17]. Moreover, the Time in the data set on Mus musculus [18] was 3.5 h. Besides, the result with Mus musculus [2], in the data set with Mus musculus [9] and in the data set with Mus musculus [3] was Active. In addition, the outcome in the data set with Mus musculus [11] was inactive.

Consider `CN1C(=O)CC(CCN2C(=O)C=CC2=O)(c2ccccc2)C1=O` (stereo not given), for which the result in the data set with Mus musculus [19], in the data set with Mus musculus [6] and with Mus musculus [9] was Active. In addition, in the data set on Mus musculus [15], the Time worked out at 3.5 h. In the data set on Mus musculus [3], the outcome was inactive. Also, the Activity entry in the data set on Mus musculus [5] is “Toxic”.

Take `CN1C(=O)CC(C(=O)c2ccc(NC(=O)CBr)cc2)(c2ccccc2)C1=O` (stereo not given): the outcome with Mus musculus [2], in the data set with Mus musculus [11], with Mus musculus [3] and with Mus musculus [4] was inactive.

On to `CN1C(=O)CC(CCNC(=O)CCl)(c2ccccc2)C1=O` (stereo not given), for which the outcome in the data set with Mus musculus [2], with Mus musculus [11], in the data set with Mus musculus [3] and with Mus musculus [4] was inactive.

Take `CN1C(=O)CC(c2ccc(NC(=O)/C=C\C(=O)O)cc2)C1=O` (stereo not given): the result with Mus musculus [2], in the data set on Mus musculus [11], in the data set with Mus musculus [3] and in the data set on Mus musculus [4] was inactive.

With `CN1C(=O)CC(c2ccc(NC(=O)CCl)cc2)C1=O` (stereo not given), the outcome in the data set with Mus musculus [2], with Mus musculus [11], in the data set on Mus musculus [3] and in the data set on Mus musculus [4] was inactive.

For `CN1C(=O)CC(CCCNC(=O)CCl)(c2ccccc2)C1=O` (stereo not given), the outcome in the data set with Mus musculus [2], in the data set with Mus musculus [11], with Mus musculus [3] and in the data set on Mus musculus [4] was inactive.

Turning to `CN1C(=O)CC(c2ccc(N3C(=O)C=CC3=O)cc2)C1=O` (stereo not given), the outcome with Mus musculus [2], in the data set on Mus musculus [11] and in the data set with Mus musculus [3] was inactive. The outcome in the data set on Mus musculus [9] was Active. Besides, the Activity result in the data set with Mus musculus [5] is given as “Toxic”.

For `CCC1(C)CC(=O)NC1=O` (stereo not given) [ETHOSUXIMIDE], the ED50 is above 1000 mg/kg with Mus musculus [12] and 130 mg/kg in the data set with Mus musculus [10]. For the same molecule, the outcome with Mus musculus [2], with Mus musculus [11] and in the data set on Mus musculus [3] was inactive. The outcome in the data set with Mus musculus [4] was Active.

For orientation: TD50 means the 50% point of the dose-response relation for the toxic effect studied. Usually ED50 stands for the dose that gives a 50% effect, or the effect in half of the subjects.

Source of the values: ChEMBL document CHEMBL3244302, “Potential long-acting anticonvulsants. 1; Synthesis and activity of succinimides containing an alkylating group at the 2 position” (J Med Chem, 1977).
